Experiments:
MS2 coat protein [1] = test: apparent Kd, MS2 coat protein; higher = weaker binding; RNA-MaP array
Procedure, shortened: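 Designed RNAs were transcribed in place on an Illumina sequencing chip from sequenced DNA templates. At room temperature and with or without input ligand, they were incubated with fluorescently labeled MS2 coat protein from 1.5 nM to 3 μM, for 0.8–1.5 h at the lowest and 10–20 min at the highest concentrations. Apparent Kd is the median of the binding-curve fits made per cluster, with designs measured on fewer than 10 clusters excluded.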

MS2 coat protein [2] = test: apparent Kd, MS2 coat protein; higher = weaker binding; RNA-MaP array; FMN 200 µM where present
Procedure, shortened: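 Green signal from SNAP-549-labelled MS2 coat protein was normalised to red-channel RNA signal and to the median Fmax of control clusters. The protein was titrated from 0.7 or 1.5 nM, doubling to 3 µM, without and then with constant ligand, over designs transcribed by stalled E. coli RNA polymerase on Illumina sequencing-chip clusters, in 100 mM Tris-HCl pH 7.5, 80 mM KCl, 4 mM MgCl2, BSA, DTT, yeast tRNA and Tween-20. The apparent Kd is the median of filtered per-cluster binding-curve fits.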

[3] = designed as: OFF switch for flavin mononucleotide, no ligand
[4] = ligand present: flavin mononucleotide, designed as: OFF switch for flavin mononucleotide
[5] = designed as: ON switch for flavin mononucleotide, no ligand
[6] = ligand present: flavin mononucleotide, designed as: ON switch for flavin mononucleotide

Question: For “GCAAUAACAGCAGGAUAUCGUCUCACAUGAGGAUCACCCAUGUUACUAAGUGGCUACUAGGAUUACGAGAAGGGCUGUCCACGC”, which “apparent Kd” value (MS2 coat protein [1]; [3]) is on record?
Answer: 10.7 nM

Question: What about the “apparent Kd” value (MS2 coat protein [1]; [4]) of the same sequence?
Answer: 7.78 nM

Question: “CGGGAACAUGAGGAUCACCCAUGUCAGGAUAUACGCGAUGGCAACAGUGAUUGUUUGUGUAGAAGGGACUUACG” was tested. Which “apparent Kd” value (MS2 coat protein [1]; [3]) did it give?
Answer: 33.3 nM

Question: And the “apparent Kd” value (MS2 coat protein [1]; [4])?
Answer: 30.2 nM

Question: “AUAGCAAAAGUGAGGAUAUUCGACAUAGAACGCAUGAAGAAGGCACAUGAGGAUCACCCAUGUUCUCGUUAGUA” was tested. Which “apparent Kd” value (MS2 coat protein [1]; [3]) did it give?
Answer: 10.6 nM

Question: What about the “apparent Kd” value (MS2 coat protein [1]; [4]) of the same sequence?
Answer: 14.1 nM

Question: What does the source list for “CAGAGACAUGAGGAUCACCCAUGUUGAGAUACCAGCUUGGUAUCGAGCCCUUGGCAGCUCGCCCAUCGUCUAUAUCAGCCUGAGC”?
Answer: apparent Kd (MS2 coat protein [1]; designed as: ON switch for theophylline, no ligand): 16.5 nM; apparent Kd (MS2 coat protein [1]; ligand present: theophylline, designed as: ON switch for theophylline): 20.2 nM

Question: “CGAAUCAACCGGCAGGAUAUGAAAACUAAAACAUGAGGAUCACCCAUGUCGGACAAGAACAUGAUACAGAAGGGCCACGUAACAAG” was tested. Which “apparent Kd” value (MS2 coat protein [1]; [5]) did it give?
Answer: 95.5 nM

Question: What about the “apparent Kd” value (MS2 coat protein [1]; [6]) of the same sequence?
Answer: 26.3 nM

Question: Which “apparent Kd” value (MS2 coat protein [1]; [3]) does the source give for “ACGGGACAUGAGGAUCACCCAUGUUAGGAUAUACGAACUUCGCCGAACGUGACCAAUUGUAGAAGGAACUUGGU” here?
Answer: 17.2 nM

Question: And the “apparent Kd” value (MS2 coat protein [1]; [4])?
Answer: 14 nM

Question: Which results are given for “GACGUGUCGCAGAAGGUGGCGAGGAUAGACAUGAGGAUCACCCAUGUGGGACGCGUUAGGUCUGCCAAGGAUAUGCGCAACUCU”?
Answer: apparent Kd (MS2 coat protein [1]; [3]): 54.3 nM; apparent Kd (MS2 coat protein [1]; [4]): 28.7 nM

Question: How did the “apparent Kd” value (MS2 coat protein [1]; [3]) turn out when “AAACUUACAGGAUAUACAUGAGGAUCACCCAUGUAAACGAAACACCAGGUGAUAGUGGGUAGAAGGGAAUAAAC” was run?
Answer: 22.7 nM

Question: What about the “apparent Kd” value (MS2 coat protein [1]; [4]) of the same sequence?
Answer: 18.5 nM

Question: “UUCCACCUAAAGCGUUGCCCUCGUGAUGAUACCAGUUUCAGCGGUAACCCUUGGCAGCAUCGGACAUGAGGAUCACCCAUGUGGA” was tested. Which “apparent Kd” value (MS2 coat protein [1]; designed as: OFF switch for theophylline, no ligand) did it give?
Answer: 106 nM

Question: And the “apparent Kd” value (MS2 coat protein [1]; ligand present: theophylline, designed as: OFF switch for theophylline)?
Answer: 213 nM

Question: Which “apparent Kd” value (MS2 coat protein [1]; [5]) does the source give for “CGUGCAUGCUAGUAGGAUAUCCCGCAUGAAACAUGAGGAUCACCCAUGUAGAAGAUCUAUGAUCGGGAGAAGGACUCGUGAGAAAC” here?
Answer: 34.6 nM

Question: What about the “apparent Kd” value (MS2 coat protein [1]; [6]) of the same sequence?
Answer: 12.1 nM

Question: “AUUUUAAACAAGAAGGGCUUACGCAAGCUGAGAGCAGGAUAUUGACAUGAGGAUCACCCAUGUAUUAGACCAUAAGAUCCCAUU” was tested. Which “apparent Kd” value (MS2 coat protein [1]; [3]) did it give?
Answer: 20.5 nM

Question: And the “apparent Kd” value (MS2 coat protein [1]; [4])?
Answer: 20.6 nM

Question: “ACGGUAGUACAUGAGGAUCACCCAUGUGGUUUUCUAAGAGGAUAGGAUAUACGUCCAAGCGGCAGGUAGAAGGAUCGAGUUUGC” was tested. Which “apparent Kd” value (MS2 coat protein [1]; [3]) did it give?
Answer: 41.7 nM

Question: And the “apparent Kd” value (MS2 coat protein [1]; [4])?
Answer: 34 nM

Question: “UAAGAAUCAGGAUAUACAGAAAGAUCAACAAAGAGCCAUAAACAUGAGGAUCACCCAUGUAGAAGGGAACAAAU” was tested. Which “apparent Kd” value (MS2 coat protein [1]; [3]) did it give?
Answer: 8.14 nM

Question: What about the “apparent Kd” value (MS2 coat protein [1]; [4]) of the same sequence?
Answer: 7.77 nM

Question: Which results are given for “GACCGGACAUCCUAGGAUAUUUAUACUGAUACAUGAGGAUCACCCAUGUUUGGAAACAUCGUACGAAAGAAGGAGGAGACCUCUGA”?
Answer: apparent Kd (MS2 coat protein [1]; [5]): 11.7 nM; apparent Kd (MS2 coat protein [1]; [6]): 10.8 nM

Question: “GAAAGGGCAAAGAAGGAGGUCCGAGCUCGGCGCCUAGGAUAUUUCUUAACCACAUGAGGAUCACCCAUGUUGACUGUAGUGUGA” was tested. Which “apparent Kd” value (MS2 coat protein [1]; [3]) did it give?
Answer: 31.5 nM

Question: And the “apparent Kd” value (MS2 coat protein [1]; [4])?
Answer: 29 nM

Question: Which results are given for “GUGUUCACUGCAGGAUAUGUACAUGAGGAUCACCCAUGUUGAAACGGCUGGAAUCGGCAGAUGAAACAGAAGGGCAUGAAAAUU”?
Answer: apparent Kd (MS2 coat protein [1]; [5]): 12.8 nM; apparent Kd (MS2 coat protein [1]; [6]): 9.09 nM

Question: For “CAUGCGGCUAGUGAGCGUGGUGAGUAAAGGCGAGGACCGGUACGGCCGCCACUCGAGGCAAGACAUGAGGAUCACCCAUGUUGUA”, which “apparent Kd” value (MS2 coat protein [1]; designed as: OFF switch for tryptophan, no ligand) is on record?
Answer: 15.1 nM

Question: What about the “apparent Kd” value (MS2 coat protein [1]; ligand present: tryptophan, designed as: OFF switch for tryptophan) of the same sequence?
Answer: 12.9 nM

Question: For “AAUUGAAUGGUAAGGAUAUAGGGUCGCGCCGAACGCUAGAAGGUACAUGAGGAUCACCCAUGUUGUGCGUCUUC”, which “apparent Kd” value (MS2 coat protein [1]; [3]) is on record?
Answer: 16.9 nM

Question: What about the “apparent Kd” value (MS2 coat protein [1]; [4]) of the same sequence?
Answer: 17.7 nM

Question: How did the “apparent Kd” value (MS2 coat protein [1]; designed as: ON switch for tryptophan, no ligand) turn out when “UCAAUACAGUCGGCCGCCACUGUAACCAAACCUACAUACCAACAUGAGGAUCACCCAUGUUUAUACAGGACCGGGACCUCUAUGA” was run?
Answer: 36.6 nM

Question: What about the “apparent Kd” value (MS2 coat protein [1]; ligand present: tryptophan, designed as: ON switch for tryptophan) of the same sequence?
Answer: 28.5 nM

Question: Which results are given for “CAAGUAGUGGCAUUAACAUGAGGAUCACCCAUGUUGUGCGUCAGAAGGGCUCUAAUGGAUAACCAGCAGGAUAUGAUUUUCAUC”?
Answer: apparent Kd (MS2 coat protein [1]; [5]): 6.92 nM; apparent Kd (MS2 coat protein [1]; [6]): 6.89 nM

Question: How did the “apparent Kd” value (MS2 coat protein [1]; [3]) turn out when “UAGCCUCUUAGAGGAUAUUCAUAAGCACGCAAUGAAGAAGGCUAGGACAAGUGGGACAUGAGGAUCACCCAUGUGGGAAUAUGU” was run?
Answer: 43.3 nM

Question: And the “apparent Kd” value (MS2 coat protein [1]; [4])?
Answer: 36.8 nM

Question: For “AUCAUGAGAGGAUAUACAUGAGGAUCACCCAUGUGGUAAACACCAUGAGCUCAUUUACGUAGAAGGCUCAUUUG”, which “apparent Kd” value (MS2 coat protein [2]; [3]) is on record?
Answer: 27.6 nM

Question: What about the “apparent Kd” value (MS2 coat protein [2]; [4]) of the same sequence?
Answer: 61.1 nM

Question: Which results are given for “AGGUAACAUGAGGAUCACCCAUGUACCAAUAAUGCAGGAUAUCGACACGAAAAUACGUGUCGAGAAGGGCAUGAAA”?
Answer: apparent Kd (MS2 coat protein [2]; [5]): 14.1 nM; apparent Kd (MS2 coat protein [2]; [6]): 16.4 nM

Question: With “CUGUCGAUAUCAGGAUAUCGAUUAACUACAUGAGGAUCACCCAUGUUGACAUGGAAUAUAACUUGCGAGAAGGGAUAACGAUAG” as the sequence, how does the “apparent Kd” value (MS2 coat protein [2]; [5]) read?
Answer: 23.4 nM

Question: What about the “apparent Kd” value (MS2 coat protein [2]; [6]) of the same sequence?
Answer: 13.8 nM

Question: Which results are given for “UUUGGGUCAGGAUAUUGUUAGUUUAGUUGUUUGUAUUAGUUCGAGAAGGGACAUGAGGAUCACCCAUGUGGUUA”?
Answer: apparent Kd (MS2 coat protein [2]; [3]): 70.5 nM; apparent Kd (MS2 coat protein [2]; [4]): 77.5 nM

Question: How did the “apparent Kd” value (MS2 coat protein [2]; [5]) turn out when “UUACCUCAUGAGAAGGACAUGAGGAUCACCCAUGUAGGAUAUCGUGGGAGACAGGUAUUGAAUCUUCGGAUUCAAUACCAGUCU” was run?
Answer: 396 nM

Question: And the “apparent Kd” value (MS2 coat protein [2]; [6])?
Answer: 27.6 nM
